Test results taken from ChEMBL document CHEMBL2440064, “Synthesis and biological evaluation of 2-amino-5-aryl-3-benzylthiopyridine scaffold based potent c-Met inhibitors” (Bioorg Med Chem, 2013).
Calls of active or inactive are those of the source. The rule behind the calls is not given here.

How the values were obtained:
[1] = target: Tyrosine-protein kinase receptor TYRO3 (Homo sapiens, UniProt Q06418); test: Inhibition of TYRO3 (unknown origin) using poly (Glu, Tyr) 4:1 as substrate after 60 mins by ELISA
Procedure, shortened: (§1)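 ELISA on wells precoated with 20 µg/mL poly(Glu,Tyr)4:1. Purified kinase with 10 µmol/L ATP in 50 mM HEPES pH 7.4, 50 mM MgCl₂, 0.5 mM MnCl₂, 0.2 mM Na₃VO₄, 1 mM DTT; 1% DMSO vehicle. 60 min at 37°C. Phosphotyrosine detected with PY99 antibody, then HRP anti-mouse IgG and o-phenylenediamine/H₂O₂, A490. Inhibition = [1−(A490/A490 control)]×100%; IC50 from curves.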

[2] = target: TPR/MET fusion protein (Mus musculus) (UniProt P16056+F6ZDS4); test: Inhibition of TPR/Met in mouse NIH3T3 cells assessed as inhibition of p44/42 phosphorylation at 0.08 to 10 uM after 2 hrs by Western blotting analysis; type: cell-based
Procedure, shortened: (§2)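 Cells grown to exponential phase, treated with compound 2 h at 37°C, lysed in 1× SDS sample buffer, resolved on 10% SDS-PAGE and transferred to nitrocellulose for immunoblotting.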

SK-MEL-28 = test: Antiproliferative activity against human SK-MEL-28 cells after 72 hrs; settings: SK-MEL-28, 72 h
[3] = target: T1, Hepatocyte growth factor receptor (Homo sapiens, UniProt P08581); test: Inhibition of c-Met (unknown origin) using poly (Glu, Tyr) 4:1 as substrate after 60 mins by ELISA
[4] = target: T1, Hepatocyte growth factor receptor; test: Inhibition of c-Met phosphorylation in human SNU5 cells after 2 hrs by Western blotting analysis; type: cell-based; settings: SNU-5
Procedure, shortened: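 Cells grown under regular conditions to exponential phase, exposed to compound at indicated concentrations for 2 h at 37°C, lysed in 1× SDS sample buffer. Lysates resolved on 10% SDS-PAGE and transferred to nitrocellulose for immunoblotting.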

BaF3 = test: Antiproliferative activity against mouse BAF3 cells expressing TPR/Met fusion protein after 72 hrs; type: functional, cell-based; settings: BaF3, 72 h
Procedure, shortened: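 Cells seeded in 96-well plates, exposed next day to a range of compound concentrations and cultured 72 h; proliferation read by sulforhodamine B or CCK-8. IC50 as mean ± SD (μM) from three separate experiments.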

[5] = target: T1, Hepatocyte growth factor receptor; test: Inhibition of c-Met in gefitinib-resistant human HCC827 cells assessed as inhibition of AKT phosphorylation at 0.5 uM after 2 hrs by Western blotting analysis; type: cell-based; procedure, shortened: as §2
[6] = target: T1, Hepatocyte growth factor receptor; test: Inhibition of c-Met in gefitinib-resistant human HCC827 cells assessed as inhibition of AKT phosphorylation at 0.5 uM after 2 hrs by Western blotting analysis in presence of gefitinib; type: cell-based; procedure, shortened: as §2
[7] = target: T1, Hepatocyte growth factor receptor; test: Inhibition of c-Met in human HCC827/GR5 cells assessed as potentiation of gefitinib-induced cell growth inhibition at 0.5 uM after 72 hrs; type: cell-based
HCT-116 = test: Antiproliferative activity against human HCT116 cells after 72 hrs; settings: HCT-116, 72 h
MDA-MB-231 = test: Antiproliferative activity against human MDA-MB-231 cells after 72 hrs; settings: MDA-MB-231, 72 h
[8] = target: Hepatocyte growth factor receptor (Canis lupus familiaris) (UniProt Q75ZY9); test: Inhibition of c-Met in MDCK cells assessed as HGF-induced cell scattering after 24 hrs by microscopic analysis; type: cell-based
Procedure, shortened: (§3)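 MDCK cells plated at 1,500/well in 96-well plates and allowed to form clusters over 24 h. Then 24 h with compound plus 50 ng/mL recombinant human HGF in FBS-free medium. Fixed in 4% paraformaldehyde 15 min at room temperature, stained with 0.2% crystal violet and imaged by microscopy.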

NIH3T3 = test: Antitumor activity against mouse NIH/3T3 cells expressing TPR/Met allografted in mouse assessed as tumor growth inhibition at 100 mg/kg, po qd administered for 2 weeks measured twice per week relative to vehicle-treated control; type: functional; settings: NIH3T3, 336 h, read-out: TGI
Procedure, shortened: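 Tumor fragments (1 mm³) implanted s.c. in right flank of nude mice by trocar. Randomized at 100–150 mm³ tumor volume. Dosed orally 7 days/week for 2 weeks; vehicle controls. Calipers twice weekly; TV = length×width²/2. Inhibition = 100%×{1−[(T day14−T day0)/(C day14−C day0)]}. n = 6/group, Student's t-test.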

[9] = target: Proto-oncogene tyrosine-protein kinase receptor Ret (Homo sapiens, UniProt P07949); test: Inhibition of RET (unknown origin) using poly (Glu, Tyr) 4:1 as substrate after 60 mins by ELISA; procedure, shortened: as §1
[10] = Half life in rat at 2 mg/kg, iv and 10 mg/kg, po; type: ADME, organism-based; settings: in vivo
Procedure, shortened: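 Rat pharmacokinetics after a single intravenous dose (2 mg/kg) and a single oral dose (10 mg/kg).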

[11] = target: Hepatocyte growth factor receptor (Canis lupus familiaris) (UniProt Q75ZY9); test: Inhibition of c-Met in MDCK cells assessed as HGF-induced cell scattering at 3 uM after 24 hrs by microscopic analysis; type: cell-based; procedure, shortened: as §3
[12] = target: T1, Hepatocyte growth factor receptor; test: Inhibition of c-Met in gefitinib-resistant human HCC827 cells assessed as inhibition of p44/42 phosphorylation at 0.5 uM after 2 hrs by Western blotting analysis; type: cell-based; procedure, shortened: as §2
[13] = target: Proto-oncogene tyrosine-protein kinase Src (Homo sapiens, UniProt P12931); test: Inhibition of c-Src (unknown origin) using poly (Glu, Tyr) 4:1 as substrate after 60 mins by ELISA
Procedure, shortened: (§4)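 Purified kinase incubated with 10 µmol/L ATP in wells pre-coated with 20 µg/mL poly(Glu,Tyr)4:1. Reaction ran 60 min at 37°C. Phosphotyrosine detected with PY99 antibody, then HRP anti-mouse IgG and o-phenylenediamine/H₂O₂, read at 490 nm. IC50 taken from inhibition curves.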

[14] = Volume of distribution in rat at 2 mg/kg, iv and 10 mg/kg, po; type: ADME, organism-based; settings: in vivo
Procedure, shortened: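 Rats given a single iv dose (2 mg/kg) or a single po dose (10 mg/kg).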

[15] = target: T1, Hepatocyte growth factor receptor; test: Competitive inhibition of c-Met (unknown origin) at 1.3 to 160 uM by Lineweaver-Burk plot analysis in presence of ATP
Procedure, shortened: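 ATP-competition version of the poly(Glu,Tyr)4:1 ELISA kinase assay (60 min, 37°C, PY99 antibody detection, A490) run at various ATP concentrations; Lineweaver-Burk plot constructed.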

[16] = target: Vascular endothelial growth factor receptor 2 (Homo sapiens, UniProt P35968); test: Inhibition of KDR (unknown origin) using poly (Glu, Tyr) 4:1 as substrate after 60 mins by ELISA; procedure, shortened: as §1
[17] = target: Mast/stem cell growth factor receptor Kit (Homo sapiens, UniProt P10721); test: Inhibition of c-kit (unknown origin) using poly (Glu, Tyr) 4:1 as substrate after 60 mins by ELISA; procedure, shortened: as §4
[18] = target: Tyrosine-protein kinase receptor UFO (Homo sapiens, UniProt P30530); test: Inhibition of AXL (unknown origin) using poly (Glu, Tyr) 4:1 as substrate after 60 mins by ELISA; procedure, shortened: as §1
[19] = target: Platelet-derived growth factor receptor alpha (Homo sapiens, UniProt P16234); test: Inhibition of PDGFRalpha (unknown origin) using poly (Glu, Tyr) 4:1 as substrate after 60 mins by ELISA; procedure, shortened: as §1

T1 sequence (P08581 whole entry): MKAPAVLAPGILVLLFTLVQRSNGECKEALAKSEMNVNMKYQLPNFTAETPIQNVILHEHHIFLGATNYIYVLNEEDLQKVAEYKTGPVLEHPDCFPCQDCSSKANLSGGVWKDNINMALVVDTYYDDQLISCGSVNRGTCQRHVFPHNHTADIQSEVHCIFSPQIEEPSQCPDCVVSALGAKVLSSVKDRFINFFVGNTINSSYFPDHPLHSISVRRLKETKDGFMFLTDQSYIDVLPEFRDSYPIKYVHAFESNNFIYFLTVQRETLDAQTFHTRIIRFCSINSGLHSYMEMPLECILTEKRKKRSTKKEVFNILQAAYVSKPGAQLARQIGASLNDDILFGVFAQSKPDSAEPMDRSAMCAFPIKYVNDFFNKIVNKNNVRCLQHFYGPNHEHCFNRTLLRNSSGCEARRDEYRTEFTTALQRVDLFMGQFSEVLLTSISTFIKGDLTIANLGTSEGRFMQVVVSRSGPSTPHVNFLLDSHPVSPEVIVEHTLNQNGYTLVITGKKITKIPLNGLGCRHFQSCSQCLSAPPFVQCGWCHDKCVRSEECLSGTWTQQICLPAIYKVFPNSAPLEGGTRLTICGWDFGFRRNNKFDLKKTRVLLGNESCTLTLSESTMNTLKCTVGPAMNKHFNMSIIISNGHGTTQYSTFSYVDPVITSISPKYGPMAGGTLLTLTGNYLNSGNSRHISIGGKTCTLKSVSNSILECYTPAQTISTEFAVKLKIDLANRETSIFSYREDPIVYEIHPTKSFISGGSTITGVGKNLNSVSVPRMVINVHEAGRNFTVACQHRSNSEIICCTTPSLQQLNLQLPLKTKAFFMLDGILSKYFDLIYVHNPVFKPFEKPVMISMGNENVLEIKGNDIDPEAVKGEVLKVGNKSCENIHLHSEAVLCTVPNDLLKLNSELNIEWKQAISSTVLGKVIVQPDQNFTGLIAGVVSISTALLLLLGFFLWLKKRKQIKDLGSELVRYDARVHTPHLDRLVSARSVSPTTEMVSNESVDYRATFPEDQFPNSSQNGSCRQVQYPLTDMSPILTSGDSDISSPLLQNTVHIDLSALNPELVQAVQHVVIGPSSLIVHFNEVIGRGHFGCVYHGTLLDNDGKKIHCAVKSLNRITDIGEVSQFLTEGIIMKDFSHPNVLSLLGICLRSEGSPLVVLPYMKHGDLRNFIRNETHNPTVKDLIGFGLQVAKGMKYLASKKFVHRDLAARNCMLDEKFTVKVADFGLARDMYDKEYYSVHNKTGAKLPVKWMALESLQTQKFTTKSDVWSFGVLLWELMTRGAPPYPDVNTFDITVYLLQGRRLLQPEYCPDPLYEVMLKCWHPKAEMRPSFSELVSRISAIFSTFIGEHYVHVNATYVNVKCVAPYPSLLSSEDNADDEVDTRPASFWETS
Hepatocyte growth factor receptor (Canis lupus familiaris), sequence (Q75ZY9 whole entry): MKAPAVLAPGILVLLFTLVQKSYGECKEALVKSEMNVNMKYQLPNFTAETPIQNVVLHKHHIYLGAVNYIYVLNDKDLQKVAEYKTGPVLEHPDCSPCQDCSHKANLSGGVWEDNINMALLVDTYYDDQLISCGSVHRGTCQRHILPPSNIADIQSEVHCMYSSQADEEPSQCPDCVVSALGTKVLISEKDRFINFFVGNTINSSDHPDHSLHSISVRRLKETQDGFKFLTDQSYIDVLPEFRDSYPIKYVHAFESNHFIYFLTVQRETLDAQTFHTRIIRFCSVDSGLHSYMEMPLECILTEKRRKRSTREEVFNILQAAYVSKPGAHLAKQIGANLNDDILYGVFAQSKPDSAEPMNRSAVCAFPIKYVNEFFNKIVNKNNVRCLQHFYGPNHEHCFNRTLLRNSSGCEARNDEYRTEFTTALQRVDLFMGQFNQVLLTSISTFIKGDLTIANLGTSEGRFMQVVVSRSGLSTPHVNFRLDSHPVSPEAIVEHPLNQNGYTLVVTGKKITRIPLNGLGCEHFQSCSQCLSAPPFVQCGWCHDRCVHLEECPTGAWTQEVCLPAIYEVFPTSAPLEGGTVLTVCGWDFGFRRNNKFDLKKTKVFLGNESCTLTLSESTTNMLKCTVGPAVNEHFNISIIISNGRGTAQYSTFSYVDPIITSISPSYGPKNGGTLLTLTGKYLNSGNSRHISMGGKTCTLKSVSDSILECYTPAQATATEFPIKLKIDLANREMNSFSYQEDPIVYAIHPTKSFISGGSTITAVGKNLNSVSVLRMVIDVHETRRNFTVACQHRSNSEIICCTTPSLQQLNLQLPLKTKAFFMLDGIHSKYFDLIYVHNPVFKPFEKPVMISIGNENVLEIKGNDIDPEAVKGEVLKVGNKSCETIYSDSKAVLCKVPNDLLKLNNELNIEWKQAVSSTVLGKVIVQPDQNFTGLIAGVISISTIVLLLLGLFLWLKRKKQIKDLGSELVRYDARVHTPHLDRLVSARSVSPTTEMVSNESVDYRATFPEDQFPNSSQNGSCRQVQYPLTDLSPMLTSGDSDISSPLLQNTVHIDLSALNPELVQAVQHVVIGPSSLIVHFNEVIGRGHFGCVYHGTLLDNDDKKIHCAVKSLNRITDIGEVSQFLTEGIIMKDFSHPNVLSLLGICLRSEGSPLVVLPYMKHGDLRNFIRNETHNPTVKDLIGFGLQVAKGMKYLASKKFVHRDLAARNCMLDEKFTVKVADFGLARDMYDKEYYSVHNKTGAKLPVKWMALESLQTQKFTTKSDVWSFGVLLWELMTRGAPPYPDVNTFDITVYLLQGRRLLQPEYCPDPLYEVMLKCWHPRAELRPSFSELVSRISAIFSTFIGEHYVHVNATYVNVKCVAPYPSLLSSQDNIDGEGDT
Mast/stem cell growth factor receptor Kit, sequence (P10721 whole entry): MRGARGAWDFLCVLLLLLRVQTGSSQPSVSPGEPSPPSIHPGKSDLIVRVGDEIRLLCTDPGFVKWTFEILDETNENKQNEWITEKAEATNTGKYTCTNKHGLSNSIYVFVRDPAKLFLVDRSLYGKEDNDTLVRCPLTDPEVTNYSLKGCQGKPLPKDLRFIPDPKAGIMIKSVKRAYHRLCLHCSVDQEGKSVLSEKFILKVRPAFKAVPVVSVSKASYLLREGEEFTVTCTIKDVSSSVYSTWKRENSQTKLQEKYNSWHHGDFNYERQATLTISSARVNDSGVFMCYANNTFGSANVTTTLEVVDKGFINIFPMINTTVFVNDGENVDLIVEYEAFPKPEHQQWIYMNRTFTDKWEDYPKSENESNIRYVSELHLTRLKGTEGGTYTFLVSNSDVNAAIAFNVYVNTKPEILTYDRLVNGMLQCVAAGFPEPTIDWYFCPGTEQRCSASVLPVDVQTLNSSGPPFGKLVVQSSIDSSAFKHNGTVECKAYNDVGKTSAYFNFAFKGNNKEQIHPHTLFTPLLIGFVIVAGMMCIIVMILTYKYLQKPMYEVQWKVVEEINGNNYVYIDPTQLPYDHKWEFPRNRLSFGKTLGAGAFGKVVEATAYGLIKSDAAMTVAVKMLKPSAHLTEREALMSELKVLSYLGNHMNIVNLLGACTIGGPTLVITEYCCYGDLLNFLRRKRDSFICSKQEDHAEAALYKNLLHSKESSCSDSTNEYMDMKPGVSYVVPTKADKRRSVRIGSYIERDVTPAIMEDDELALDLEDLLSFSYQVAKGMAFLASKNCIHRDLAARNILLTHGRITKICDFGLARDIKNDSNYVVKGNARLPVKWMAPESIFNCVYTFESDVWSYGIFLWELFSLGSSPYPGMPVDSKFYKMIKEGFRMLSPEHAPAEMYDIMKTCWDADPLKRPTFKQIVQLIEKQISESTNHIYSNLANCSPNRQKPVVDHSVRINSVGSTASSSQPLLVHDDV
Tyrosine-protein kinase receptor TYRO3, sequence (Q06418 whole entry): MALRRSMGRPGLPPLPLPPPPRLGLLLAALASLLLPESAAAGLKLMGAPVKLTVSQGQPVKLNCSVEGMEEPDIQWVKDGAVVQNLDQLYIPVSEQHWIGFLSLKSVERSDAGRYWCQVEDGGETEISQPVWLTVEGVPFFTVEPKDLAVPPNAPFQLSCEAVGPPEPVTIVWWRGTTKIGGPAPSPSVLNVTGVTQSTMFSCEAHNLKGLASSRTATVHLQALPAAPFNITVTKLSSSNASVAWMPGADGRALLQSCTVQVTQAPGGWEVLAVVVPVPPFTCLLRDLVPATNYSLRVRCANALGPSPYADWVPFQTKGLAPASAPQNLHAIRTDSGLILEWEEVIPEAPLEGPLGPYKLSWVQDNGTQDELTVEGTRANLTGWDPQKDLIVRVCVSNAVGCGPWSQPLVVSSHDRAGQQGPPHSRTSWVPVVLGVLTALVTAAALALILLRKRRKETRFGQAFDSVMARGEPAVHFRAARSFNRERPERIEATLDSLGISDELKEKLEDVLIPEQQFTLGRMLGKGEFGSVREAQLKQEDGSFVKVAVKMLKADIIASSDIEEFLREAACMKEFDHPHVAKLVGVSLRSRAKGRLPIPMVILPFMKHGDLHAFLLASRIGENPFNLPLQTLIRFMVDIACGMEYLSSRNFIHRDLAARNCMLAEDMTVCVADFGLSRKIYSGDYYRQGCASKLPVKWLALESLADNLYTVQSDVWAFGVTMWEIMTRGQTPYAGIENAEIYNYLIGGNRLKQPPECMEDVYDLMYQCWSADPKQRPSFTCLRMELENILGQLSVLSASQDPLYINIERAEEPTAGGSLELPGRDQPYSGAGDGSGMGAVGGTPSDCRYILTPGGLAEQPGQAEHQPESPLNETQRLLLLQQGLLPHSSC

IC50 [1]: > 1000 nM
inhibition [2]: Active
IC50 (SK-MEL-28): 9310 nM
IC50 [3]: 7.7 nM
inhibition [4]: Dose-dependent effect
IC50 (BaF3): 580 nM
inhibition [5]: inactive
inhibition [6]: Active
inhibition [7]: Active
IC50 (HCT-116): 14300 nM
IC50 (MDA-MB-231): 12100 nM
inhibition [8]: Dose-dependent effect
IC50 [9]: > 1000 nM
half-life [10]: 5.7 h
inhibition [11]: Active
inhibition [12]: inactive
IC50 [13]: > 1000 nM
Vd [14]: 20 L/kg
inhibition [15]: Active
IC50 [16]: > 1000 nM
IC50 [17]: > 1000 nM
IC50 [18]: 446 nM
IC50 [19]: > 1000 nM
SMILES: C[C@@H](Sc1cc(-c2cnn(C3CCNCC3)c2)cnc1N)c1c(Cl)ccc(F)c1Cl
inhibition in vivo at 100 mg/kg (NIH3T3): 45.5%
